For 16 compounds, Activity results are on record in ChEMBL document CHEMBL1759958, “Disassembly of preformed amyloid beta fibrils by small organofluorine molecules” (Bioorg Med Chem Lett, 2011).

Experiment [1] in a line: Induction of disassembly of preformed amyloid beta (1 to 40) fibrils assessed as decrease in fibril amount at 10:1 compound to amyloid beta ratio by thioflavin T fluorescence method. Summed up:
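Aβ1-40 fibrils were grown at 100 μM final in 10 mM HEPES/100 mM NaCl, pH 7.4, at 37°C with 77 rpm shaking until THT saturation. Compound was added from 0.15 M DMSO stock, vortexed and re-incubated under the same conditions, then sampled periodically into 5 μM ThT (glycine-NaOH, pH 8.5). Read at ex 430/em 484 nm, ThT background subtracted, normalized to Aβ-only control; 3–4 parallel runs, mean ± SD.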

Experiment [2] is described as follows: Induction of disassembly of preformed amyloid beta (1 to 40) fibrils assessed as disaggregated fibrils at 10:1 compound to amyloid beta ratio for 4 days by fourier-transform infrared spectroscopy. The essentials:
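Preformed Aβ1-40 fibrils (100 μM, HEPES pH 7.4, grown at 37°C with 77 rpm shaking to THT saturation) were exposed to compound added from DMSO stock and re-incubated at 37°C with shaking. For FTIR, 20 μl aliquots were lyophilized and mixed with 0.2 g solid KBr.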

Experiment [3] can be described thus: Induction of disassembly of preformed amyloid beta (1 to 40) fibrils assessed as disaggregated fibrils at 10:1 compound to amyloid beta ratio for 4 days by atomic force microscopy. The essentials:
(§1)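 Synthetic Aβ1-40 dissolved in 100 mM NaOH, diluted to 100 μM in 10 mM HEPES (100 mM NaCl, 0.02% NaN3, pH 7.4), grown at 37°C with shaking (77 rpm) until ThT saturation. Compound added from 0.15 M DMSO stock at 10:1 molar ratio, vortexed 30 s, re-incubated 37°C shaking. Aliquots of 2-5 μL spotted on fresh mica for 30-60 s, water-rinsed, air-dried. Imaged by non-contact AFM.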

Experiment [4] is described as follows: Induction of disassembly of preformed amyloid beta (1 to 40) fibrils assessed as disaggregated fibrils at 10:1 compound to amyloid beta ratio for 6 days by atomic force microscopy. Summed up:
as §1

Experiment [5] in a line: Induction of disassembly of preformed amyloid beta (1 to 40) fibrils assessed as disaggregated fibrils at 10:1 compound to amyloid beta ratio by atomic force microscopy. As to conditions: TDE = time-dependent effect. The essentials: as §1
The nature of experiment [6]: Induction of disassembly of preformed amyloid beta (1 to 40) fibrils assessed as disaggregated fibrils at 10:1 compound to amyloid beta ratio for 1 day by atomic force microscopy. Summed up: as §1

Active and inactive are the calls of the source. The rule behind the calls is not given here.

Turning to `CCOC(=O)C(O)(c1c(C)n(C)c2ccccc12)C(F)(F)F` (racemic), in experiment [1], the result was Active.
Same read-out and setting: the entry for `CCOC(=O)C(O)(c1c[nH]c2ccccc12)C(F)(F)F` (racemic) is “Active”.
With `CCOC(=O)[C@@](O)(c1c[nH]c2ccc(Cl)cc12)C(F)(F)F`, the outcome in experiment [2], in experiment [1] and in experiment [3] was Active.
Regarding `CCOC(=O)C(O)(c1c[nH]c2ccc(Br)cc12)C(F)(F)F` (racemic), the outcome in experiment [2] and in experiment [1] was Active.
With `CCOC(=O)C(O)(c1c(C)[nH]c2ccc(OC)cc12)C(F)(F)F` (racemic), in experiment [1], the outcome was Active.
Turning to `CCOC(=O)[C@@](O)(c1c[nH]c2ccc(Br)cc12)C(F)(F)F`, the result in experiment [2] and in experiment [1] was Active.
Take `CCOC(=O)[C@](O)(c1c[nH]c2ccc(Cl)cc12)C(F)(F)F`: the result in experiment [2] and in experiment [1] was Active.
In the case of `CCOC(=O)C(O)(c1c[nH]c2ccc(I)cc12)C(F)(F)F` (racemic), in experiment [1], the outcome was Active.
On the same count and under the same terms, the entry for `CCOC(=O)C(O)(c1c(C)[nH]c2ccc(C)cc12)C(F)(F)F` (racemic) is “Active”.
On to `CCOC(=O)[C@](O)(c1c[nH]c2ccc(Br)cc12)C(F)(F)F`, for which the result in experiment [2] and in experiment [1] was Active.
`CCOC(=O)[C@@](O)(c1c[nH]c2ccc(I)cc12)C(F)(F)F`: the outcome in experiment [2], in experiment [1] and in experiment [3] was Active.
In the case of `CCOC(=O)C(O)(c1c(C)[nH]c2ccc(C(=O)OC)cc12)C(F)(F)F` (racemic), the outcome in experiment [2] and in experiment [1] was Active.
As to `CCOC(=O)C(O)(c1c[nH]c2ccc(Cl)cc12)C(F)(F)F` (racemic), the outcome in experiment [2] and in experiment [1] was Active.
Regarding `CCOC(=O)C(O)(c1c[nH]c2ccc(C)cc12)C(F)(F)F` (racemic), the outcome in experiment [1] was Active.
Regarding `COc1ccc2[nH]cc(CCNC(C)=O)c2c1`, the result in experiment [2] and in experiment [1] was Active.
Consider `CCOC(=O)[C@](O)(c1c[nH]c2ccc(I)cc12)C(F)(F)F`, for which the outcome in experiment [4], in experiment [2], in experiment [1], in experiment [6] and in experiment [3] was Active. Further, the Activity result in experiment [5] was “tde”.
